Tests used:
Format in all cases: functional, Hippocampal neurone
[1] = Induction of neurite outgrowth in rat hippocampal neurons assessed as neurite total length at 250 ng/ml after 48 hrs relative to control
Method in brief: (§1)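 E18 rat hippocampal neurons were plated on PDL at 1800 cells/well in NbActive4, adhered 2 h, then treated with compound prediluted in medium at 4× final for 48 h. Cells were fixed, stained for βIII-tubulin, imaged and auto-traced. Mean neurite total length is a percentage of DMSO vehicle wells on the same plate. ML-7 was the positive control and plates with Z-factor >0.5 were accepted.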

[2] = Induction of neurite outgrowth in rat hippocampal neurons assessed as neurite total length at 125 ng/ml after 48 hrs relative to control; method in brief: as §1
[3] = Induction of neurite outgrowth in rat hippocampal neurons assessed as neurite total length at 31.25 ng/ml after 48 hrs relative to control; method in brief: as §1
[4] = Induction of neurite outgrowth in rat hippocampal neurons assessed as neurite total length at 500 ng/ml after 48 hrs relative to control; method in brief: as §1
[5] = Induction of neurite outgrowth in rat hippocampal neurons assessed as neurite total length at 62.5 ng/ml after 48 hrs relative to control; method in brief: as §1
[6] = Induction of neurite outgrowth in rat hippocampal neurons assessed as neurite total length at 15.625 ng/ml after 48 hrs relative to control; method in brief: as §1
[7] = Induction of neurite outgrowth in rat hippocampal neurons assessed as neurite total length after 48 hrs
Method in brief: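 Dissociated E18 rat hippocampal neurons were seeded on PDL-coated plates at 1800 cells/well in NbActive4 and allowed to adhere 2 h. Compounds were prediluted in medium at 4× final and added, then cells were grown 48 h (2 DIV). Wells were fixed, immunostained for βIII-tubulin and imaged by automated tracing. ED200% and ED300% values were linearly interpolated from dose-response curves of mean neurite total length.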

C[C@@H]1CN(CCCC[C@H]2CNC(CC3CCCC3)=N2)C(=S)N1CCCC1CCCCC1
Activity [1]: 245.7679% | Activity [2]: 250.7% | Activity [3]: 157.6% | Activity [4]: 304.4% | Activity [5]: 188% | Activity [6]: 104.7%

CC1CCC(CCN2C(=S)N(CCCC[C@H]3CNC(CCCCc4ccccc4)=N3)C[C@H]2C)CC1 (some centres undefined)
Activity [1]: 237.6% | Activity [2]: 70.33% | Activity [3]: 101.9% | Activity [4]: 296.9% | Activity [5]: 117.7% | Activity [6]: 88.36%

CC1CCC(CN2C(=S)N(CCCC[C@H]3CNC(CCCc4ccccc4)=N3)C[C@H]2c2ccccc2)CC1 (some centres undefined)
Activity [1]: 244.7% | Activity [2]: 269.1% | Activity [3]: 174.3% | Activity [4]: 221.2261% | ED200 [7]: 17 nM | ED300 [7]: >471 nM | Activity [5]: 237.5% | Activity [6]: 184.9%

CC(C)C[C@@H]1CN(CCCC[C@H]2CNC(CCCc3ccccc3)=N2)C(=S)N1CC1CCC(C)CC1 (some centres undefined)
Activity [1]: 240% | Activity [2]: 256.9% | Activity [3]: 197% | Activity [4]: 224.4% | ED200 [7]: 25 nM | ED300 [7]: 461 nM | Activity [5]: 246.7% | Activity [6]: 144.9%

CC(C)CCCCN1C(=S)N(CCCC[C@H]2CNC(CCCCc3ccccc3)=N2)C[C@H]1C
Activity [1]: 257.3265% | Activity [2]: 160.4% | Activity [3]: 100.5% | Activity [4]: 346.7% | Activity [5]: 124.2% | Activity [6]: 116.4%

CCC(C)CC1=N[C@@H](CCCCN2C[C@@H](c3ccccc3)N(CCCC3CCCCC3)C2=S)CN1 (some centres undefined)
Activity [1]: 221.9% | Activity [2]: 245.5% | Activity [3]: 200.8% | Activity [4]: 228.1% | Activity [5]: 257.2% | Activity [6]: 139%

C[C@@H]1CN(CCCC[C@H]2CNC(CCCCc3ccccc3)=N2)C(=S)N1CCCC1CCCCC1
Activity [1]: 246.6% | Activity [2]: 209.7% | Activity [3]: 122.1% | Activity [4]: 242.7% | Activity [5]: 122% | Activity [6]: 100.8%

CC(C)CCCCN1C(=S)N(CCCC[C@H]2CNC(CC3CCCC3)=N2)C[C@H]1c1ccccc1
Activity [1]: 277.9% | Activity [2]: 249.2% | Activity [3]: 234.3% | Activity [4]: 273% | Activity [5]: 279.6% | Activity [6]: 173.9%

CCC(C)C1=N[C@@H](CCCCN2C[C@@H](CC(C)C)N(CC3CCC(C)CC3)C2=S)CN1 (some centres undefined)
Activity [1]: 236% | Activity [2]: 268.2% | Activity [3]: 216.3% | Activity [4]: 264.4% | ED200 [7]: 10 nM | ED300 [7]: 53 nM | Activity [5]: 253.6% | Activity [6]: 131.1%

CCC(C)CC1=N[C@@H](CCCCN2C[C@@H](C)N(CCCCC(C)C)C2=S)CN1 (some centres undefined)
Activity [1]: 209.2% | Activity [2]: 169.1% | Activity [3]: 115.6% | Activity [4]: 323.0821% | Activity [5]: 155% | Activity [6]: 92.45%

S=C1N(CCCC[C@H]2CNC(CCCCc3ccccc3)=N2)C[C@@H](c2ccccc2)N1CCCC1CCCCC1
Activity [1]: 221.8% | Activity [2]: 254.2% | Activity [3]: 208.9% | Activity [4]: 183.5% | Activity [5]: 251.6% | Activity [6]: 143.7%

CCC(C)CC1=N[C@@H](CCCCN2C[C@@H](CC(C)C)N(CCCC3CCCCC3)C2=S)CN1 (some centres undefined)
Activity [1]: 253.1% | Activity [2]: 252.9% | Activity [3]: 178.9% | Activity [4]: 264.0755% | Activity [5]: 261.9% | Activity [6]: 158.9%

CCC(C)CC1=N[C@@H](CCCCN2C[C@@H](C)N(CCCC3CCCCC3)C2=S)CN1 (some centres undefined)
Activity [1]: 246.1% | Activity [2]: 196.1% | Activity [3]: 121.4% | Activity [4]: 357.5% | Activity [5]: 142.6% | Activity [6]: 102.3%

Source: ChEMBL document CHEMBL4266015, “Scaffold Ranking and Positional Scanning Identify Novel Neurite Outgrowth Promoters with Nanomolar Potency” (2018)
